Peptide text beside a SMILES is read from it.
Key:
HCT-116 = test: Cytotoxicity against multidrug-resistant human HCT116 cells at 1 uM by thymidine incorporation assay; assay type: functional
Procedure, shortened: (§1)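 HCT-116 cells were grown in IMDM and HCT-15 in RPMI 1640, each with L-glutamine, 10% FBS and penicillin-streptomycin, at 3000 cells/well. Compound was applied at 1 µM in 1% DMSO for 72 h total, with 3H-thymidine added for the final 16 h. Percent growth inhibition versus DMSO controls was scintillation-counted, averaging three wells in each of three assays.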

HCT-15 = test: Cytotoxicity against multidrug-resistant human HCT15 cells at 1 uM by thymidine incorporation assay; assay type: functional; procedure, shortened: as §1

| SMILES | inhibition at 1 µM (HCT-116) [%] | inhibition at 1 µM (HCT-15) [%] |
| --- | --- | --- |
| CC(C)C[C@@H]1NC(=O)[C@H](Cc2ccccc2)NC(=O)[C@@H](Cc2ccccc2)NC(=O)[C@H](C(C)C)NC(=O)[C@H](CC(C)C)NC1=O | 35 | 14 |
| CC(C)C[C@@H]1NC(=O)[C@H](C)NC(=O)[C@H](CC(C)C)NC(=O)[C@H](CC(C)C)NC(=O)[C@H](Cc2ccccc2)NC1=O (HELM PEPTIDE1{A.L.F.L.L}$PEPTIDE1,PEPTIDE1,1:R1-5:R2$$$V2.0) | 23 | 40 |
| CC(C)C[C@@H]1NC(=O)[C@H](Cc2ccccc2)NC(=O)[C@H](CC(C)C)NC(=O)[C@H](C(C)C)NC(=O)[C@H](CCCCN)NC1=O (HELM PEPTIDE1{F.L.K.V.L}$PEPTIDE1,PEPTIDE1,1:R1-5:R2$$$V2.0) | 23 | 15 |
| CC(C)C[C@@H]1NC(=O)[C@H](Cc2ccccc2)NC(=O)[C@@H](Cc2ccccc2)N(C)C(=O)[C@H](C(C)C)NC(=O)[C@H](CCCCN)NC1=O (HELM PEPTIDE1{F.L.K.V.[CN([C@H](Cc1ccccc1)C(=O)[*:2])[*:1]]}$PEPTIDE1,PEPTIDE1,1:R1-5:R2$$$V2.0) | 30 | 26 |
| CC(C)C[C@@H]1NC(=O)[C@H](Cc2ccccc2)NC(=O)[C@H](CC(C)C)NC(=O)[C@@H](C(C)C)NC(=O)[C@H](CCCCN)NC1=O (HELM PEPTIDE1{F.L.K.[dV].L}$PEPTIDE1,PEPTIDE1,1:R1-5:R2$$$V2.0) | 11 | 18 |
| CC(C)C[C@@H]1NC(=O)[C@H](Cc2ccccc2)NC(=O)[C@@H](CO)NC(=O)[C@H](C(C)C)NC(=O)[C@H](CC(C)C)NC1=O (HELM PEPTIDE1{F.L.L.V.[dS]}$PEPTIDE1,PEPTIDE1,1:R1-5:R2$$$V2.0) | 37 | 3 |
| CC(C)C[C@@H]1NC(=O)[C@H](Cc2ccccc2)NC(=O)[C@H](CC(C)C)NC(=O)[C@@H](C(C)C)N(C)C(=O)[C@H](CC(C)C)NC1=O (HELM PEPTIDE1{F.L.L.[CC(C)[C@H](C(=O)[*:2])N(C)[*:1]].L}$PEPTIDE1,PEPTIDE1,1:R1-5:R2$$$V2.0) | 19 | 21 |
| CC(C)C[C@@H]1NC(=O)[C@H](Cc2ccccc2)NC(=O)[C@@H](CC(C)C)N(C)C(=O)[C@@H](C(C)C)N(C)C(=O)[C@H](CC(C)C)NC1=O (HELM PEPTIDE1{F.L.L.[CC(C)[C@H](C(=O)[*:2])N(C)[*:1]].[CC(C)C[C@H](C(=O)[*:2])N(C)[*:1]]}$PEPTIDE1,PEPTIDE1,1:R1-5:R2$$$V2.0) | 30 | 7 |
| CC[C@H]1NC(=O)[C@H](CC(C)C)NC(=O)[C@H](CC(C)C)NC(=O)[C@H](Cc2ccccc2)NC(=O)[C@H](CC(C)C)NC1=O (HELM PEPTIDE1{F.L.L.[CC[C@@H](N[*:1])C(=O)[*:2]].L}$PEPTIDE1,PEPTIDE1,1:R1-5:R2$$$V2.0) | 17 | 20 |
| CC(C)C[C@@H]1NC(=O)[C@H](Cc2ccccc2)NC(=O)[C@H](CC(C)C)NC(=O)[C@@H](Cc2ccccc2)NC(=O)[C@H](CC(C)C)NC1=O (HELM PEPTIDE1{F.L.L.[dF].L}$PEPTIDE1,PEPTIDE1,1:R1-5:R2$$$V2.0) | 11 | 11 |
| CC(C)C[C@@H]1NC(=O)[C@H](Cc2ccccc2)NC(=O)[C@H](CC(C)C)NC(=O)[C@@H](CO)NC(=O)[C@H](CC(C)C)NC1=O (HELM PEPTIDE1{F.L.L.[dS].L}$PEPTIDE1,PEPTIDE1,1:R1-5:R2$$$V2.0) | 0 | 11 |
| CC(C)C[C@@H]1NC(=O)[C@H](Cc2ccccc2)NC(=O)[C@@H](CC(C)C)NC(=O)[C@@H](C(C)C)NC(=O)[C@H](CC(C)C)NC1=O (HELM PEPTIDE1{F.L.L.[dV].[dL]}$PEPTIDE1,PEPTIDE1,1:R1-5:R2$$$V2.0) | 34 | 17 |
| CC(C)C[C@@H]1NC(=O)[C@H](Cc2ccccc2)NC(=O)[C@H](CC(C)C)NC(=O)[C@H](C(C)C)N(C)C(=O)[C@H](CC(C)C)NC1=O (HELM PEPTIDE1{F.L.L.[meV].L}$PEPTIDE1,PEPTIDE1,1:R1-5:R2$$$V2.0) | 6 | 23 |
| CC(C)C[C@@H]1NC(=O)[C@H](Cc2ccccc2)NC(=O)[C@H](CC(C)C)N(C)C(=O)[C@H](C(C)C)N(C)C(=O)[C@H](CC(C)C)NC1=O (HELM PEPTIDE1{F.L.L.[meV].[meL]}$PEPTIDE1,PEPTIDE1,1:R1-5:R2$$$V2.0) | 10 | 0 |
| CC(C)C[C@@H]1NC(=O)[C@H](Cc2ccccc2)NC(=O)[C@H](CC(C)C)NC(=O)[C@H](C(C)C)NC(=O)[C@@H](CC(C)C)NC1=O (HELM PEPTIDE1{F.L.[dL].V.L}$PEPTIDE1,PEPTIDE1,1:R1-5:R2$$$V2.0) | 0 | 15 |
| CC(C)C[C@@H]1NC(=O)[C@H](C(C)C)NC(=O)[C@H](CC(C)C)N(C)C(=O)[C@H](CC(C)C)NC(=O)[C@H](Cc2ccccc2)NC1=O (HELM PEPTIDE1{F.L.[meL].V.L}$PEPTIDE1,PEPTIDE1,1:R1-5:R2$$$V2.0) | 30 | 57 |

| SMILES | inhibition at 1 µM (HCT-116) [%] | inhibition at 1 µM (HCT-15) [%] |
| --- | --- | --- |
| CC(C)[C@@H]1NC(=O)[C@H](Cc2ccccc2)NC(=O)[C@@H](CO)NC(=O)[C@H](C(C)C)NC(=O)[C@H](C(C)C)NC1=O (HELM PEPTIDE1{F.V.V.V.[dS]}$PEPTIDE1,PEPTIDE1,1:R1-5:R2$$$V2.0) | 0 | 18 |
| CC[C@H]1NC(=O)[C@H](C(C)C)NC(=O)[C@H](C(C)C)NC(=O)[C@H](Cc2ccccc2)NC(=O)[C@H](C(C)C)NC1=O (HELM PEPTIDE1{F.V.V.[CC[C@@H](N[*:1])C(=O)[*:2]].V}$PEPTIDE1,PEPTIDE1,1:R1-5:R2$$$V2.0) | 16 | 2 |
| CC(C)[C@@H]1NC(=O)[C@H](Cc2ccccc2)NC(=O)[C@H](C(C)C)NC(=O)[C@@H](CO)NC(=O)[C@H](C(C)C)NC1=O (HELM PEPTIDE1{F.V.V.[dS].V}$PEPTIDE1,PEPTIDE1,1:R1-5:R2$$$V2.0) | 18 | 13 |
| CC(C)[C@@H]1NC(=O)[C@H](Cc2ccccc2)NC(=O)[C@H](C(C)C)NC(=O)[C@@H](C(C)C)NC(=O)[C@H](C(C)C)NC1=O (HELM PEPTIDE1{F.V.V.[dV].V}$PEPTIDE1,PEPTIDE1,1:R1-5:R2$$$V2.0) | 19 | 1 |
| CC(C)C[C@@H]1NC(=O)CN(C)C(=O)[C@H](Cc2ccccc2)NC(=O)[C@H](C(C)C)NC(=O)[C@@H](C(C)C)NC1=O (HELM PEPTIDE1{F.[Sar].L.[dV].V}$PEPTIDE1,PEPTIDE1,1:R1-5:R2$$$V2.0) | 20 | 18 |
| CC(C)C[C@@H]1NC(=O)[C@H](C(C)C)NC(=O)[C@H](CC(C)C)NC(=O)[C@@H](CC(C)C)NC(=O)[C@H](Cc2ccccc2)NC1=O (HELM PEPTIDE1{F.[dL].L.V.L}$PEPTIDE1,PEPTIDE1,1:R1-5:R2$$$V2.0) | 45 | 10 |
| CC(C)C[C@@H]1NC(=O)[C@@H](C(C)C)N(C)C(=O)[C@H](CC(C)C)NC(=O)[C@@H](CC(C)C)NC(=O)[C@H](Cc2ccccc2)NC1=O (HELM PEPTIDE1{F.[dL].L.[CC(C)[C@H](C(=O)[*:2])N(C)[*:1]].L}$PEPTIDE1,PEPTIDE1,1:R1-5:R2$$$V2.0) | 38 | 14 |
| CC(C)C[C@@H]1NC(=O)[C@@H](CC(C)C)NC(=O)[C@H](Cc2ccccc2)NC(=O)[C@H](CC(C)C)NC(=O)[C@@H](C(C)C)NC1=O (HELM PEPTIDE1{F.[dL].L.[dV].L}$PEPTIDE1,PEPTIDE1,1:R1-5:R2$$$V2.0) | 16 | 20 |
| CC(C)C[C@@H]1NC(=O)[C@H](C(C)C)NC(=O)[C@@H](CC(C)C)NC(=O)[C@@H](CC(C)C)NC(=O)[C@H](Cc2ccccc2)NC1=O (HELM PEPTIDE1{F.[dL].[dL].V.L}$PEPTIDE1,PEPTIDE1,1:R1-5:R2$$$V2.0) | 28 | 40 |
| CC(C)C[C@@H]1NC(=O)[C@H](C(C)C)NC(=O)[C@H](CC(C)C)N(C)C(=O)[C@@H](CC(C)C)NC(=O)[C@H](Cc2ccccc2)NC1=O (HELM PEPTIDE1{F.[dL].[meL].V.L}$PEPTIDE1,PEPTIDE1,1:R1-5:R2$$$V2.0) | 23 | 30 |
| CC(C)C[C@@H]1NC(=O)[C@H](CC(C)C)N(C)C(=O)[C@H](Cc2ccccc2)NC(=O)[C@H](CC(C)C)N(C)C(=O)[C@H](C(C)C)NC1=O (HELM PEPTIDE1{F.[meL].L.V.[meL]}$PEPTIDE1,PEPTIDE1,1:R1-5:R2$$$V2.0) | 20 | 0 |
| CC(C)C[C@@H]1NC(=O)[C@@H](C(C)C)NC(=O)[C@H](CC(C)C)NC(=O)[C@H](CC(C)C)N(C)C(=O)[C@H](Cc2ccccc2)NC1=O (HELM PEPTIDE1{F.[meL].L.[dV].L}$PEPTIDE1,PEPTIDE1,1:R1-5:R2$$$V2.0) | 38 | 19 |
| CC(C)C[C@@H]1NC(=O)[C@H](C(C)C)N(C)C(=O)[C@H](CC(C)C)NC(=O)[C@H](CC(C)C)N(C)C(=O)[C@H](Cc2ccccc2)NC1=O (HELM PEPTIDE1{F.[meL].L.[meV].L}$PEPTIDE1,PEPTIDE1,1:R1-5:R2$$$V2.0) | 18 | 15 |
| CC(C)C[C@@H]1NC(=O)[C@@H](Cc2ccccc2)NC(=O)[C@@H](CC(C)C)NC(=O)[C@@H](C(C)C)NC(=O)[C@H](CCCCN)NC1=O (HELM PEPTIDE1{K.[dV].[dL].[dF].L}$PEPTIDE1,PEPTIDE1,1:R1-5:R2$$$V2.0) | 2 | 17 |
| CC(C)C[C@@H]1NC(=O)[C@H](CC(C)C)NC(=O)[C@@H]2Cc3ccccc3CN2C(=O)[C@H](CC(C)C)NC(=O)[C@H](C(C)C)NC1=O (HELM PEPTIDE1{L.L.V.L.[Tic]}$PEPTIDE1,PEPTIDE1,1:R1-5:R2$$$V2.0) | 3 | 27 |

Source: ChEMBL document CHEMBL1140733, “Comprehensive study of sansalvamide A derivatives and their structure-activity relationships against drug-resistant colon cancer cell lines” (J Med Chem, 2008)
